These results are taken from ChEMBL document CHEMBL3259653, “Potent and selective inhibitors of human reticulocyte 12/15-lipoxygenase as anti-stroke therapies” (J Med Chem, 2014).

The source made the active and inactive calls. The calls are words filed in the database; no cut-off is given here.

Series [1] in a line: Metabolic stability in mouse plasma assessed as compound remaining measured at 2 hrs. The settings on record: read-out: Stability. In kind it is ADME, cell-free. The procedure, abridged:
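Compound was incubated in mouse plasma, and the percent remaining was measured at 2 h. Run at a contract lab.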

The subject of the next series is Mus musculus. Nature of the series: Neuroprotective activity in C57BL6J mouse distal middle cerebral artery occlusion model of permanent focal ischemia assessed as reduction in infarct size at 50 mg/kg, ip administered 2 hrs post ischemia induction measured after 24 hrs by TTC staining relative to vehicle-treated control. Type of series: functional. On the set-up: scale not given: the % may be the effect or the level left. To be noted: route intraperitoneal. The procedure, abridged: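 FeCl3-induced distal MCA occlusion: 10% FeCl3-saturated filter paper on intact dura along MCA under 1.5% isoflurane in N2O/O2, body temperature held at 37 ± 0.3 °C, rCBF followed by laser doppler for 3 h. Compound or DMSO vehicle given IP after 2 h ischemia. Sacrifice at 24 h; TTC staining of 1 mm slices, indirect infarct volume; surgeon and assessor blinded.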

In series [2] the target is T1, Polyunsaturated fatty acid lipoxygenase ALOX15 (Mus musculus) (UniProt P39654).
T1 sequence (whole entry): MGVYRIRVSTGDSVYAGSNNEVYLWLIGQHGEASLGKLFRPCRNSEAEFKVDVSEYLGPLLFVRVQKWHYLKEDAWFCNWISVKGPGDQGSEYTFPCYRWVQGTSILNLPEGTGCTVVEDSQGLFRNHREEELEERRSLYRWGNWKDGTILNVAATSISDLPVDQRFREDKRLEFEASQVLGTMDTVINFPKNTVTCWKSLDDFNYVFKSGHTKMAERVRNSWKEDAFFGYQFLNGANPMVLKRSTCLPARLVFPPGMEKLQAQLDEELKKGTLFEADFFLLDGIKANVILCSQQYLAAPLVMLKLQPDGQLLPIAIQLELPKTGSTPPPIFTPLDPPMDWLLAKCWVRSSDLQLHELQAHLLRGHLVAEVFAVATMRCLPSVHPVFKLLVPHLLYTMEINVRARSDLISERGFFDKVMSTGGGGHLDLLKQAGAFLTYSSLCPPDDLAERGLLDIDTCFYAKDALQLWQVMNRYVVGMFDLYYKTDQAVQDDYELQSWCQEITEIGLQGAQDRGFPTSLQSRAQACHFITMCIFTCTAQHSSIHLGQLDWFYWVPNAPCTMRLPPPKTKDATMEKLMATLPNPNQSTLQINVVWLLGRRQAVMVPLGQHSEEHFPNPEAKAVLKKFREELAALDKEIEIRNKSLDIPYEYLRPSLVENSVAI
The series is described as follows: Inhibition of 12/15-lipoxygenase in mouse HT22 cells assessed as protection against glutamate-induced cell death after 24 hrs by LDH release assay. Type of series: cell-based. The settings on record: HT-22. The procedure, abridged: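 HT22 mouse hippocampal cells were grown in DMEM with 10% FBS and penicillin/streptomycin, seeded at 1 × 10^4 cells/well and treated 18 h later at 50–70% confluence. Medium was exchanged for fresh medium with 5 mM glutamate plus compound or DMSO (≤0.1% final). Death was scored as percent LDH released to the medium versus the cell extract, background-subtracted.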
A general note: LDH in the medium is a marker of cell lysis.

Series [3] has as its target T1, Polyunsaturated fatty acid lipoxygenase ALOX15 (Mus musculus). Nature of the series: Inhibition of 12/15-lipoxygenase in mouse HT22 cells assessed as reduction of 12-HETE production at 10 uM after 24 hrs by HPLC/MS analysis. The settings on record: HT-22. Type of series: cell-based. Summed up: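 HT22 cells were grown in 75 cm² flasks in phenol red-free DMEM with 5% FBS and treated at 50–70% confluence with 5 mM glutamate with or without compound. After 24 h the eicosanoid fraction of the medium was isolated on a C-18 cartridge. 12-HETE was quantified by HPLC/MS against a 12(S)-HETE standard curve.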

Series [4] has as its target T2, Prostaglandin G/H synthase 1 (Ovis aries) (UniProt P05979).
T2 sequence (whole entry): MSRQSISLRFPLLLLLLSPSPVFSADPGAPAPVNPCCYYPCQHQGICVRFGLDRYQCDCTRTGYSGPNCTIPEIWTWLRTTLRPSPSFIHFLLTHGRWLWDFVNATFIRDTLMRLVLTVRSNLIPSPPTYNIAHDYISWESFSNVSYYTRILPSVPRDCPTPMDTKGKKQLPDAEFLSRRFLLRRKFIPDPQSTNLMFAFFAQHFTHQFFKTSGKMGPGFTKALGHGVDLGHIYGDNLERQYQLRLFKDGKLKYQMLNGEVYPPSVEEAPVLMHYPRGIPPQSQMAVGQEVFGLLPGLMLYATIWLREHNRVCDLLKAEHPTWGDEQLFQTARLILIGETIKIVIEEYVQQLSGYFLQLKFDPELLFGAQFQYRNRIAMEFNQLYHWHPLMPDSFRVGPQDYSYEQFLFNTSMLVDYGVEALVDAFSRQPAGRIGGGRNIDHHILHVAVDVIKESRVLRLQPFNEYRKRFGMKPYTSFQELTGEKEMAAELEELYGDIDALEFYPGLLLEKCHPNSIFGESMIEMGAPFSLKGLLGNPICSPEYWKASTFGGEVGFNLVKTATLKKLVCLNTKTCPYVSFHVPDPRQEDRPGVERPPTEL
Nature of the series: Inhibition of ovine COX-1 using arachidonic acid as substrate assessed as consumption of oxygen at 5 uM preincubated for 5 mins followed by substrate addition by oxygen electrode-based assay relative to control. Summed up:
(§1)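 COX-1 or COX-2 (2–5 μg) in 0.1 M Tris-HCl pH 8.0 with 5 mM EDTA, 2 mM phenol and 1 μM hematin at 37 °C. Inhibitor was preincubated 5 min, then 100 μM arachidonic acid was added. Oxygen consumption was read on an oxygen electrode, and percent inhibition was calculated against a DMSO control, with indomethacin as positive control.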

Series [5] concerns the target T3, Prostaglandin G/H synthase 2 (Homo sapiens) (UniProt P35354).
T3 sequence (whole entry): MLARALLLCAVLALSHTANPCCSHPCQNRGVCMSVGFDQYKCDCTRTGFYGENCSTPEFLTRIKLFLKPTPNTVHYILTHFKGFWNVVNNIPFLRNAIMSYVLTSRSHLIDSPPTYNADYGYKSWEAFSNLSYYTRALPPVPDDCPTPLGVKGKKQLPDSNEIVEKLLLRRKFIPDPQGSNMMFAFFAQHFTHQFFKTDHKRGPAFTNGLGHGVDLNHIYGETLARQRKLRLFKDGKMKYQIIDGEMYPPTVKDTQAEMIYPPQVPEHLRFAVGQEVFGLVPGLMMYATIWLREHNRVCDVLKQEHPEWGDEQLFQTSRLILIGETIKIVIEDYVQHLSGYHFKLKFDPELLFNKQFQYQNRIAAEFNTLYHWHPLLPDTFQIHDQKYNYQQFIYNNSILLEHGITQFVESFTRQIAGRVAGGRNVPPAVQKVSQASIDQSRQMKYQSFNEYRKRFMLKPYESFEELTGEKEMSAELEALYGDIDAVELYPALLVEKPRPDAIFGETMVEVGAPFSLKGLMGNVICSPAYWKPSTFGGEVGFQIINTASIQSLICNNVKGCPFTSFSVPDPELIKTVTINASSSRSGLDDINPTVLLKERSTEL
The series is described as follows: Inhibition of human COX-2 using arachidonic acid as substrate assessed as consumption of oxygen at 5 uM preincubated for 5 mins followed by substrate addition by oxygen electrode-based assay relative to control. The procedure, abridged:
as §1

Series [6] relates to Liver microsome. The series is described as follows: Half life in rat liver microsomes in presence of NADPH. Type of series: ADME. The procedure, abridged: (§2)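 Rat or mouse liver microsomes were incubated with NADPH, and half-life was taken from compound depletion. Run at a contract lab.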
The subject of series [7] is Liver. The series is described as follows: Half life in mouse liver microsomes in presence of NADPH. Type of series: ADME. The procedure, abridged: as §2
A general note: Liver microsomes are a subcellular fraction often used to study metabolism.

Series [8] concerns Liver microsome. The series is described as follows: Metabolic stability in rat liver microsomes measured over 1 hr in absence of NADPH. Type of series: ADME. The procedure, abridged:
(§3)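 Liver microsomes (mouse or rat) were incubated without NADPH over a 1 h period, and compound degradation was followed. Run at a contract lab.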

In series [9] the test system is Liver. The series is described as follows: Metabolic stability in mouse liver microsomes measured over 1 hr in absence of NADPH. In kind it is ADME. Summed up: as §3
Series [10] is described as follows: Stability of the compound in buffer at pH 2 measured over 48 hrs. The settings on record: pH 2, 48 h. In kind it is physicochemical.
A short description of series [11]: Stability of the compound in DPBS buffer at pH 7.4 measured over 48 hrs. Type of series: physicochemical. To be noted: pH 7.4, 48 h.
The nature of series [12]: Stability of the compound in buffer at pH 9 measured over 48 hrs. Type of series: physicochemical. To be noted: pH 9, 48 h.
Series [13] has as its system Plasma. Nature of the series: Half life in CD1 mouse plasma at 30 mg/kg, ip. Type of series: ADME, organism-based. Further details: dose 30 mg/kg, route intraperitoneal. The settings on record: in vivo. The procedure, abridged: (§4)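 Male CD1 mice, 6–8 weeks old, given a single 30 mg/kg IP dose formulated as a solution in 10% Solutol, 10% Cremophor EL and 20% PEG 400 in saline. Plasma and brain were sampled at eight time points over 24 h, in triplicate. Study run at a contract lab.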

For series [14], the system named is Brain. Nature of the series: Half life in CD1 mouse brain at 30 mg/kg, ip. Type of series: ADME, organism-based. Further details: dose 30 mg/kg, route intraperitoneal. To be noted: in vivo. Summed up:
as §4

Series [15] concerns Plasma. Nature of the series: Cmax in CD1 mouse plasma at 30 mg/kg, ip. Type of series: ADME, organism-based. On the set-up: dose 30 mg/kg, route intraperitoneal. To be noted: in vivo. The procedure, abridged: as §4
In series [16] the test system is Brain. The series is described as follows: Cmax in CD1 mouse brain at 30 mg/kg, ip. Type of series: ADME, organism-based. On the set-up: dose 30 mg/kg, route intraperitoneal. To be noted: in vivo. Summed up:
as §4

As for `CNc1oc(-c2cccc3ccccc23)nc1C#N`, in [1], the remaining at 2 h came out at 100%. In addition, in the series on Mus musculus, the Activity is recorded as 30%. For the same molecule, the figures for the inhibition result in series [2], in series [4] and in series [5] were “Dose-dependent effect”, below 10% and below 10%, respectively. In addition, in series [3], the inhibition entry is “Active”. The t1/2 is 18 min with Liver microsome [6], 5.5 min in the series on Liver [7], 66 min in the series with Plasma [13] and 60 min with Brain [14]. Also, the Stability result (in the series on Liver microsome [8]; with Liver [9]; in series [10]; in [11]; in series [12]) was “Stable” in each case. Further, the Cmax with Plasma [15] was found to be 13.8 µM; in the series with Brain [16], 28.8 µM.

What is called inhibition is the relative decrease from the control value, in per cent. For orientation: Cmax means the peak of the concentration-time curve.
